In experiment [1] the test system is A673. Description: Induction of apoptosis in human A673 cells assessed as caspase-3 activation after 24 hrs by luminescence assay. The experiment is classed as functional, cell-based. To be noted: A673, 24 h. The method in brief:
(§1)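 Caspase-3/7 activation measured with a Caspase-Glo 3/7 luminescent assay. Cells were plated as for the high-throughput viability assay and exposed for 24 h to serial dilutions. EC50 was obtained from the dose-response.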

The next experiment relates to BT-549. Description: Cytotoxicity against human BT549 cells after 72 hrs by resazurin/resorufin-based fluorescence assay. The class given is functional, cell-based. As to conditions: BT-549, 72 h. The method in brief:
(§2)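 CellTiter-Blue viability: 1200 cells per well seeded, incubated overnight at 37 °C, 5% CO₂; drugs serially diluted 2:3 in medium, four replicate wells per concentration plus four diluent-only control wells; 72 h exposure; resazurin reduction to resorufin read by fluorescence (579 nm ex/584 nm em). IC50 is the average of three data sets, each using nine concentrations between 0.004 μM and 12.5 μM.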
In general terms: The colour change of resazurin is a common sign of viable cells or microbes.

Experiment [2] can be described thus: Cytotoxicity against human RPMI18226 cells after 72 hrs by resazurin/resorufin-based fluorescence assay. The class given is functional, cell-based. To be noted: RPMI18226, 72 h.
The test system of the next experiment is SW872. Nature of the experiment: Cytotoxicity against human SW872 cells after 72 hrs by resazurin/resorufin-based fluorescence assay. To be noted: SW872, 72 h. The experiment is classed as functional, cell-based.
The next experiment relates to HOS-TE85. Nature of the experiment: Cytotoxicity against human MNNG-HOS cells after 72 hrs by resazurin/resorufin-based fluorescence assay. The class given is functional, cell-based. To be noted: HOS-TE85, 72 h.
The next experiment deals with U-266. Description: Cytotoxicity against human U266 cells after 72 hrs by resazurin/resorufin-based fluorescence assay. The experiment is classed as functional, cell-based. To be noted: U-266, 72 h.
Experiment [3] can be described thus: Cytotoxicity against human NCI-H929 cells after 72 hrs by resazurin/resorufin-based fluorescence assay. The class given is functional, cell-based. To be noted: NCI-H929, 72 h.
The test system of another experiment is SK-UT-1. Description: Cytotoxicity against human SK-UT-1 cells after 72 hrs by resazurin/resorufin-based fluorescence assay. The class given is functional, cell-based. As to conditions: SK-UT-1, 72 h.
The test system of another experiment is SK-ES1. Nature of the experiment: Cytotoxicity against human SK-ES-1 cells after 72 hrs by resazurin/resorufin-based fluorescence assay. As to conditions: SK-ES1, 72 h. The class given is functional, cell-based.
A further experiment has as its system SK-BR-3. Description: Cytotoxicity against human SK-BR-3 cells after 72 hrs by resazurin/resorufin-based fluorescence assay. The class given is functional, cell-based. As to conditions: SK-BR-3, 72 h. An outline of the steps: as §2
Another experiment deals with NCI-H929. Description: Induction of apoptosis in human NCI-H929 cells assessed as increase in cleaved caspase-3 level at 0.005 uM after 24 hrs by FACS flow cytometric analysis relative to control. The experiment is classed as functional. An outline of the steps:
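Active caspase-3 was detected with a FITC-labelled monoclonal antibody by flow cytometry, and the percentage of cells with raised cleaved caspase-3 is reported. Triplicate experiments.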
A general note: A flow cytometer gives signals particle by particle.

Experiment [4] relates to A673. Description: Induction of apoptosis in human A673 cells assessed as caspase-3 activation at 0.05 uM to 5 uM after 24 hrs by luminescence assay relative to control. The class given is functional. An outline of the steps:
as §1

Experiment [5] is described as follows: Cytotoxicity against human MDA-MB-436 cells after 72 hrs by resazurin/resorufin-based fluorescence assay. The experiment is classed as functional, cell-based. To be noted: MDA-MB-436, 72 h.
For the next experiment, the system named is MDA-MB-231. Description: Cytotoxicity against human MDA-MB-231 cells after 72 hrs by resazurin/resorufin-based fluorescence assay. The class given is functional, cell-based. As to conditions: MDA-MB-231, 72 h.
The target of experiment [6] is T1, CDK2/Cyclin A2 (Homo sapiens, UniProt P24941). Description: Inhibition of human CDK2/Cyclin A2 using PKTPKKAKKL as substrate by fluorescence assay. The class given is protein-complex assay.
For another experiment, the system named is MCF7. Description: Cytotoxicity against human MCF7 cells after 72 hrs by resazurin/resorufin-based fluorescence assay. The experiment is classed as functional, cell-based. To be noted: MCF7, 72 h.
For another experiment, the system named is T47D. Description: Cytotoxicity against human T47D cells after 72 hrs by resazurin/resorufin-based fluorescence assay. The class given is functional, cell-based.
For experiment [7], the system named is A673. Description: Cytotoxicity against human A673 cells after 72 hrs by resazurin/resorufin-based fluorescence assay. The class given is functional, cell-based. To be noted: A673, 72 h.
The target of experiment [8] is T1, CDK2/Cyclin A2. Description: Inhibition of human CDK2/Cyclin A2 using PKTPKKAKKL as substrate by P33-radiolabeled assay. The experiment is classed as protein-complex assay. The method in brief: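 Radiometric (P33) kinase assay run by a contract lab on CDK–cyclin complexes. Inhibitor tested in duplicate at 0.05 nM to 1000 nM with ATP at 10 μM. […] For the in-house assays, IC50 was obtained by Hill-equation fitting.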

Experiment [9] can be described thus: Cytotoxicity against mouse GC-1 cells after 72 hrs by MTT assay. The class given is functional, cell-based. As to conditions: GC-1, 72 h. The method in brief: (§3)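 Cells kept in RPMI or DMEM with 10% FBS at 37 °C, 5% CO₂ and allowed to attach overnight; 72 h with increasing inhibitor concentrations; then 1 mg/mL MTT for 3 h, DMSO solubilisation, OD read at 540 nm. Testis lines had culture conditions adapted to them. Dose-response in triplicate, 9 concentrations between 0.02 and 100 μM, averaged.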

A short description of experiment [10]: Cytotoxicity against mouse TM4 cells after 72 hrs by MTT assay. As to conditions: TM4, 72 h. The class given is functional, cell-based. An outline of the steps:
as §3

The nature of experiment [11]: Cytotoxicity against mouse GC-2 cells after 72 hrs by MTT assay. To be noted: GC-2, 72 h. The experiment is classed as functional, cell-based. An outline of the steps: as §3
Background: Formazan colour is commonly taken as a measure of viable cells.

The next experiment deals with MDA-MB-468. Nature of the experiment: Cytotoxicity against human MDA-MB-468 cells after 72 hrs by MTT assay. The experiment is classed as functional, cell-based. As to conditions: MDA-MB-468, 72 h. The method in brief: as §3
Experiment [12] deals with T1, CDK2/Cyclin A2. Description: Inhibition of human CDK2/Cyclin A2 using PKTPKKAKKL as substrate by PK/LDH spectrophotometric analysis. The class given is protein-complex assay.

Consider `COc1cccc2c1C(=O)c1c(O)c3c(c(O)c1C2=O)C[C@@](O)(C(=O)CO)C[C@@H]3O[C@H]1C[C@H](N)[C@H](O)[C@H](C)O1` [DOXORUBICIN], for which, in the experiment on A673 [1], the EC50 (commonly the midpoint of the concentration-response curve) is 0.39 µM. Moreover, the IC50 (usually the point on the concentration scale where inhibition reaches its midpoint) in the experiment with BT-549 is 0.11 µM; in experiment [2] it was 0.27 µM; in the experiment on SW872, 0.14 µM; in the experiment on HOS-TE85 it was 0.59 µM; with U-266, 0.67 µM; in experiment [3], 0.065 µM. Also, the IC50 came out at 0.076 µM with SK-UT-1, 0.042 µM in the experiment with SK-ES1 and 0.09 µM in the experiment with SK-BR-3.
As to `CCc1cnn2c(NCc3ccc[n+]([O-])c3)cc(N3CCCC[C@H]3CCO)nc12` [DINACICLIB], the Activity is listed as 63% in the experiment on NCI-H929 and 280% in the experiment on A673 [4]. The IC50 with BT-549 is above 10 µM; in experiment [5] it was below 0.005 µM; in the experiment on MDA-MB-231 it was below 0.005 µM; in the experiment on SK-BR-3, below 0.005 µM.
`Nc1cccc(C(=O)c2sc(Nc3ccc(S(N)(=O)=O)cc3)nc2N)c1`: the IC50 against CDK2/Cyclin A2 [6] was 0.07 µM; in the experiment with BT-549 it was above 10 µM; in experiment [2], above 10 µM; in the experiment on SW872, above 10 µM; in the experiment on MCF7 it was above 10 µM; in the experiment with HOS-TE85, above 10 µM. The IC50 in experiment [5] is above 10 µM; in the experiment with U-266 it was 5.5 µM; in experiment [3], 6.8 µM; in the experiment with MDA-MB-231, above 10 µM; with SK-UT-1 it was above 10 µM; in the experiment on T47D, 5.8 µM. Further, the IC50 amounted to 9.8 µM in the experiment with SK-ES1, 8.8 µM in the experiment on A673 [7] and 4.1 µM in the experiment on SK-BR-3.
Take `Nc1nc(Nc2ccc(S(N)(=O)=O)cc2)sc1C(=O)c1ccc(S(N)(=O)=O)cc1`: the IC50 against CDK2/Cyclin A2 [6] is 0.07 µM; with BT-549, above 10 µM; in experiment [2], above 10 µM; in the experiment on SW872 it was above 10 µM; in the experiment with MCF7, above 10 µM; in the experiment with HOS-TE85, above 10 µM. The IC50 in experiment [5] is above 10 µM; in the experiment with U-266 it was 7.2 µM; in [3] it was above 10 µM; in the experiment on MDA-MB-231, above 10 µM; in the experiment on SK-UT-1 it was above 10 µM; in the experiment with T47D it was 8.7 µM. Besides, the IC50 in the experiment on SK-ES1, in the experiment on A673 [7] and with SK-BR-3 was above 10 µM each time.
As for `Nc1nc(Nc2ccc(S(N)(=O)=O)cc2)sc1C(=O)c1cccnc1`, the concentration for half-maximal inhibition (IC50) at CDK2/Cyclin A2 [6] is 0.02 µM; at CDK2/Cyclin A2 [8], 0.0009 µM; in [9], 20 µM; in experiment [10], 13 µM; in [11], above 30 µM; with MDA-MB-468, 2.8 µM.
For the molecule `Nc1nc(Nc2ccc(S(N)(=O)=O)cc2)sc1C(=O)c1ccc2ccccc2c1`, the 50% inhibitory concentration (IC50) in the experiment on BT-549 is above 10 µM; in experiment [2], above 10 µM; with SW872, above 10 µM; in the experiment with MCF7, 5.9 µM; with HOS-TE85 it was 9.7 µM; in experiment [5], 5.3 µM. The IC50 was 7.9 µM in the experiment with U-266; 4.3 µM in [3]; above 10 µM in the experiment with MDA-MB-231; 4.5 µM with T47D; 4.8 µM with SK-ES1; 3.7 µM in the experiment on A673 [7]. For the same molecule, the IC50 was found to be 6.1 µM in the experiment on SK-BR-3, 5.5 µM in the experiment with MDA-MB-468 and 82 µM at CDK2/Cyclin A2 [12].
Regarding `Nc1nc(Nc2ccc(S(N)(=O)=O)cc2)sc1C(=O)c1cccc(F)c1`, the IC50 on CDK2/Cyclin A2 [6] was 0.05 µM; in the experiment with BT-549, above 10 µM; in experiment [2] it was 6.8 µM; with SW872, 3.1 µM; with MCF7 it was 1.3 µM; in the experiment on HOS-TE85 it was 2.2 µM. For the same molecule, the IC50 stood at 1.3 µM in [5]; 1.5 µM in the experiment with U-266; 1 µM in experiment [3]; 1.2 µM with MDA-MB-231; 1.6 µM in the experiment with SK-UT-1; 0.98 µM in the experiment with T47D. For the same molecule, the IC50 in the experiment on SK-ES1 turned out to be 1.1 µM; with A673 [7], 0.45 µM; with SK-BR-3 it was 1.2 µM; in [9], 6.4 µM; in experiment [10], 4.8 µM; in experiment [11], 3.9 µM. Inhibition in the experiment with MDA-MB-468 was half-maximal at 0.8 µM (IC50).

Source of the values: ChEMBL document CHEMBL2375244 (J Med Chem, 2013).
